The record followed here is ChEMBL document CHEMBL1221325, “Synthesis and ribonuclease A inhibition activity of resorcinol and phloroglucinol derivatives of catechin and epicatechin: Importance of hydroxyl groups” (Bioorg Med Chem, 2010).

Calls of active or inactive are those of the source. The rule behind the calls is not given here.

Assay [1] concerns the target Ribonuclease pancreatic (Bos taurus) (UniProt P61823). The experiment in a line: Inhibition of RNase A-mediated degradation of yeast tRNA assessed as residual tRNA band by agarose gel electrophoresis relative to control.
Assay [2] has the same target. The experiment in a line: Binding affinity to RNase A by fluorescence quenching.
A further assay is filed under the species Gallus gallus. Description: Antiangiogenic activity against angiogenin-induced angiogenesis in chicken eggs at 150 uM for 10 days measured after 48 hrs by CAM assay. Conditions: Egg. Format: functional. Summed up:
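Chick embryo chorioallantoic membrane exposed through a small hole drilled in the shell on day 2. 10 µl aliquots of angiogenin, alone or mixed with compound, dried on transparent discs, which were inverted onto the CAM on day 10. Response read after 48 h as density of blood vessel formation against a control set.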

Sequence of Ribonuclease pancreatic (Bos taurus) (P61823 whole entry, looked up): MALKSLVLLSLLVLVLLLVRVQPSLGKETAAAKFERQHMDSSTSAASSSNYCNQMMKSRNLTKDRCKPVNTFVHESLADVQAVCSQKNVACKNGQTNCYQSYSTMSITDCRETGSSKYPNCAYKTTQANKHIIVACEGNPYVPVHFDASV

Consider `Oc1cc(O)c([C@@H]2c3c(O)cc(O)cc3O[C@H](c3ccc(O)c(O)c3)[C@@H]2O)c(O)c1`, for which the Ratio in assay [1] was found to be 0.699. Also, the Kb in assay [2] stood at 3.14 ×10⁴ /M.

Consider `Oc1cc(O)c([C@H]2c3c(O)cc(O)cc3O[C@H](c3ccc(O)c(O)c3)[C@@H]2O)c(O)c1`, for which the Ratio in assay [1] turned out to be 0.704. In addition, the outcome in the assay filed under Gallus gallus was Active. For the same compound, the Kb in assay [2] turned out to be 6.76 ×10⁴ /M.

Consider `Nc1ccn([C@@H]2O[C@H](CO)[C@@H](OP(=O)(O)O)[C@H]2O)c(=O)n1`, for which, in assay [1], the Ratio stood at 0.71.

On to `Oc1ccc([C@@H]2c3c(O)cc(O)cc3O[C@H](c3ccc(O)c(O)c3)[C@H]2O)c(O)c1`, for which, in assay [1], the Ratio was determined as 0.612. Besides, the Kb in assay [2] turned out to be 1.37 ×10⁴ /M.

Consider `Oc1ccc([C@H]2c3c(O)cc(O)cc3O[C@H](c3ccc(O)c(O)c3)[C@@H]2O)c(O)c1`, for which the Ratio in assay [1] was found to be 0.659. The outcome in the assay listed under Gallus gallus was Active. For the same compound, the Kb in assay [2] turned out to be 2.42 ×10⁴ /M.

Turning to `Oc1cc(O)c2c(c1)O[C@H](c1ccc(O)c(O)c1)[C@H](O)C2`, in assay [1], the Ratio was 0.295.

As to `Oc1cc(O)c2c(c1)OC(c1ccc(O)c(O)c1)C(O)C2` (stereo not drawn), the Ratio in assay [1] came to 0.331.
